pIC50, pKi: −log10 of the molar value. The source made the active and inactive calls. The calls are words filed in the database; no cut-off is given here.
Columns and labels:
[1] = target: T1, Hepatocyte growth factor receptor (Homo sapiens, UniProt P08581); test: Inhibition of hepatocyte growth factor-induced MET phosphorylation in human HCT116 cells at 5 uM after 30 mins by immunoblot; assay type: cell-based
Summary of the method: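 Whole-cell lysates immunoblotted for phospho-MET and total MET, with β-actin as loading control; densitometry with phospho-MET normalized to total MET.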

[2] = target: T1, Hepatocyte growth factor receptor; test: Inhibition of MET kinase
Summary of the method: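 Cell-free MET kinase activity assay run over a range of inhibitor concentrations; IC50 taken as the concentration giving 50% inhibition of kinase activity; data as mean ± SD, n = 3.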

[3] = target: T1, Hepatocyte growth factor receptor; test: Inhibition of MET kinase by Dixon plot analysis
Summary of the method: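 MET kinase activity measured at several inhibitor concentrations; Dixon plot (1/V versus [I]) and Cornish-Bowden plot ([S]/V versus [I]) used to assign inhibition type; Ki derived by linear regression of the Dixon plot.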

Homo sapiens = test: Plasma concentration in po dosed human; assay type: ADME, organism-based; conditions: in vivo
Mus musculus = test: Plasma concentration in po dosed mouse; assay type: ADME, organism-based; conditions: in vivo

T1 sequence (P08581 whole entry): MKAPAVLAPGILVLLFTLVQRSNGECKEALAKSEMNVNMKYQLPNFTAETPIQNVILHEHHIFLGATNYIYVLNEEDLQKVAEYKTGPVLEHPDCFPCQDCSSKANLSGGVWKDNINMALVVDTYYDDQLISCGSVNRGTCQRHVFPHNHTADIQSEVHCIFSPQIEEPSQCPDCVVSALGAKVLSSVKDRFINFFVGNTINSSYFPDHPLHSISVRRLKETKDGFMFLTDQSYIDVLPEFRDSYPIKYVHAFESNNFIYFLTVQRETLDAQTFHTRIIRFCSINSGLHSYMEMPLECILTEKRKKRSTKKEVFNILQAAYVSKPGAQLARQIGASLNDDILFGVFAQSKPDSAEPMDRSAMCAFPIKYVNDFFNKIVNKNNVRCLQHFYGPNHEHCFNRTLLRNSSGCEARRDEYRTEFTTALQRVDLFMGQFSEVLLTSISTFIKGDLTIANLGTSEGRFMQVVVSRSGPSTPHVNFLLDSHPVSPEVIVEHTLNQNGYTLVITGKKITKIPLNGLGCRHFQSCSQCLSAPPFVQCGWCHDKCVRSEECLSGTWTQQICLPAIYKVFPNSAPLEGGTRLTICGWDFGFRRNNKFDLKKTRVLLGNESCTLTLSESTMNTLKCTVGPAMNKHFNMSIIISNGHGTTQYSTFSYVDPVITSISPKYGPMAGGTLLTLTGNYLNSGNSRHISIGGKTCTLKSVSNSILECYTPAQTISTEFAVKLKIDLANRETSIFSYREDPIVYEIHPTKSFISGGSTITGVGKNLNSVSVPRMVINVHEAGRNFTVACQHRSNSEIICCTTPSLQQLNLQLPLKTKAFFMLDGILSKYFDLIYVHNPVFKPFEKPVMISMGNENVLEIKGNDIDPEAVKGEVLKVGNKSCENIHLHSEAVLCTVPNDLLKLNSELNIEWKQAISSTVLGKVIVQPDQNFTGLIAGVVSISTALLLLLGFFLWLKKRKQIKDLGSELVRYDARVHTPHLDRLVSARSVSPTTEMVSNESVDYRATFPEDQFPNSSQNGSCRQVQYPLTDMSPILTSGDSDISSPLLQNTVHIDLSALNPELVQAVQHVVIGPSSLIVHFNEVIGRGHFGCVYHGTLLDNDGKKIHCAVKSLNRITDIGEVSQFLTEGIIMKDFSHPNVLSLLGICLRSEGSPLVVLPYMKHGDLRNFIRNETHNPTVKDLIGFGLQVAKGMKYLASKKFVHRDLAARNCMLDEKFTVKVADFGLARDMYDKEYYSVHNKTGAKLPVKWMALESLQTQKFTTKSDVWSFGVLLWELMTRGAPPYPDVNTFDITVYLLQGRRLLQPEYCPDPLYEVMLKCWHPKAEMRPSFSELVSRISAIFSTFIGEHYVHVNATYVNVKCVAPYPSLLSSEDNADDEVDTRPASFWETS

SMILES | inhibition [1] | pIC50 [2] | inhibition [2] | also measured
O=C(O[C@@H]1Cc2c(O)cc(O)cc2O[C@@H]1c1ccc(O)c(O)c1)c1cc(O)c(O)c(O)c1 [EPICATECHIN GALLATE] | Active | 5.00 | – | –
O=C(O[C@@H]1Cc2c(O)cc(O)cc2O[C@H]1c1cc(O)c(O)c(O)c1)c1cc(O)c(O)c(O)c1 [GALLOCATECHIN GALLATE] | Active | 5.00 | – | –
Oc1cc(O)c2c(c1)O[C@@H](c1ccc(O)c(O)c1)[C@H](O)C2 | – | – | inactive | –
O=C(O[C@@H]1Cc2c(O)cc(O)cc2O[C@@H]1c1cc(O)c(O)c(O)c1)c1cc(O)c(O)c(O)c1 [EPIGALOCATECHIN GALLATE] | Active | 5.00 | – | pKi [3]: 5.48; concentration (Homo sapiens): 7.5 µM; concentration (Mus musculus): 9 µM
Oc1cc(O)c2c(c1)O[C@H](c1ccc(O)c(O)c1)[C@H](O)C2 | – | – | inactive | –
O=C(O)c1cc(O)c(O)c(O)c1 | – | – | inactive | –
Oc1cc(O)c2c(c1)O[C@H](c1cc(O)c(O)c(O)c1)[C@H](O)C2 | – | – | inactive | –
